Results from ChEMBL document CHEMBL4052637, “Discovery and Characterization of R/S-N-3-Cyanophenyl-N'-(6-tert-butoxycarbonylamino-3,4-dihydro-2,2-dimethyl-2H-1-benzopyran-4-yl)urea, a New Histone Deacetylase Class III Inhibitor Exerting Antiproliferative Activity against Cancer Cell Lines” (J Med Chem, 2017).
Active and inactive are the calls of the source. The calls are words filed in the database; no cut-off is given here.

Key:
NCI-H460 = assay: Growth inhibition of human NCI-H460 cells after 48 hrs by SRB assay; type: functional; conditions: NCI-H460, 48 h
MOLT-4 = assay: Growth inhibition of human MOLT4 cells after 48 hrs by SRB assay; type: functional; conditions: MOLT-4, 48 h
[1] = biological target: T1, NAD-dependent protein deacetylase sirtuin-1 (Homo sapiens) (UniProt Q96EB6); assay: Inhibition of SIRT1 in human Hs683 cells assessed as increase of histone H4 acetylation at 5 uM after 8 hrs by Western blotting method relative to control; type: cell-based
T1 sequence (whole entry): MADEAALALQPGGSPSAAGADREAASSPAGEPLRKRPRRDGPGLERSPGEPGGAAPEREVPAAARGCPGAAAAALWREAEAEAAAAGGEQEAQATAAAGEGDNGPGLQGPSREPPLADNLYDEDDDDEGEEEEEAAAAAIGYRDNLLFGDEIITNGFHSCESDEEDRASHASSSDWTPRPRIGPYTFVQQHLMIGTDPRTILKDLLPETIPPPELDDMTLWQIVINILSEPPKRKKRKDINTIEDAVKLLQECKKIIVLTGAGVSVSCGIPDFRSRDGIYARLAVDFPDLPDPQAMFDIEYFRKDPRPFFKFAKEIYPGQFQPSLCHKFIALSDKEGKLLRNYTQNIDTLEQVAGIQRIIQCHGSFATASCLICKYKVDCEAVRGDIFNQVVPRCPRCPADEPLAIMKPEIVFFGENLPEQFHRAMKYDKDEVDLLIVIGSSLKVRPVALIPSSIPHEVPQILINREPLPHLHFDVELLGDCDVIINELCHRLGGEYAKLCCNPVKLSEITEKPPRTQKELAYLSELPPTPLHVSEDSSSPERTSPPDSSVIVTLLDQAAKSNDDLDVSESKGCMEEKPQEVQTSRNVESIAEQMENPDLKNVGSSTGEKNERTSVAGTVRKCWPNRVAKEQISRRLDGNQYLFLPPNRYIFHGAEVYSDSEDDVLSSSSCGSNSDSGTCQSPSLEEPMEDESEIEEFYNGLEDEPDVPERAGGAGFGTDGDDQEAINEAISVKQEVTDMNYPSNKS

Hs 683 = assay: Cell cycle arrest in human Hs683 cells assessed as accumulation at G2/M phase at 2 uM after 24 to 48 hrs by propidium iodide staining-based flow cytometry; type: functional; conditions: 5.8 uM, in the assay text read “at 5.8 uM” for “at 2 uM”
Summary of the method: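 Cells were exposed to compound at the IC50 for each line from the 72 h MTT assay, or to a reference HDAC inhibitor at 2 μM. Cell cycle distribution was analyzed after 24 and 48 h. Results are mean ± SD of three independent experiments, with p values against control cells.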

NCI-H226 = assay: Growth inhibition of human NCI-H226 cells after 48 hrs by SRB assay; type: functional; conditions: NCI-H226, 48 h
SW1573/2R160 = assay: Antiproliferative activity against human SW1573/2R160 cells overexpressing ABCB1 after 72 hrs by MTT assay; type: functional, cell-based
Summary of the method: (§1)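 MTT assay: cells in RPMI 1640 with 10% heat-inactivated FCS at 37 °C and 5% CO2 were seeded 24 h before treatment. They were exposed 72 h to compound at 0.01–100 μM, with DMSO as solvent.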

[2] = biological target: T1, NAD-dependent protein deacetylase sirtuin-1 (Homo sapiens); assay: Inhibition of SIRT1 in human U373 cells assessed as increase of histone H3K56 acetylation at 10 to 25 after 8 to 24 hrs by Western blotting method; type: cell-based
Summary of the method: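 Cells treated with the compound, then histone H3K56 acetylation assessed by Western blot on histone extracts; histone H1 or Coomassie staining as loading control.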

[3] = biological target: T2, NAD-dependent protein deacetylase sirtuin-2 (Homo sapiens) (UniProt Q8IXJ6); assay: Inhibition of SIRT2 in human U373 cells assessed as increase of alpha-tubulin acetylation at 1 uM after 8 hrs by Western blotting method relative to control; type: cell-based
T2 sequence (whole entry): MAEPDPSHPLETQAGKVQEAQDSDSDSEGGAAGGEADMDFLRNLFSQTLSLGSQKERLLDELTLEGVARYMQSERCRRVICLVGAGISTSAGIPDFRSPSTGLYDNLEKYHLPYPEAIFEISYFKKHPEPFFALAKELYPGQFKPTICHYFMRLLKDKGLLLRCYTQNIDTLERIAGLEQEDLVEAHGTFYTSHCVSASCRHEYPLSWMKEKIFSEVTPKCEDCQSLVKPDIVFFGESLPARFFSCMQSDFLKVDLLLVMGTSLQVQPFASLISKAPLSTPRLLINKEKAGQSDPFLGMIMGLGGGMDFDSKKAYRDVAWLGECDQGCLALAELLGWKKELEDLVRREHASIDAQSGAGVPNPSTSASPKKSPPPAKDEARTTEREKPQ

[4] = biological target: T2, NAD-dependent protein deacetylase sirtuin-2 (Homo sapiens); assay: Inhibition of SIRT2 in human Hs683 cells assessed as increase of alpha-tubulin acetylation at 2.5 uM after 8 hrs by Western blotting method relative to control; type: cell-based
[5] = biological target: Histone deacetylase 8 (Homo sapiens) (UniProt Q9BY41); assay: Inhibition of recombinant human HDAC8 expressed in Escherichia coli at 0.1 to 100 uM using Fluor-de-Lys-HDAC8 as substrate after 15 mins by fluorescence assay
Sequence of Histone deacetylase 8 (Homo sapiens) (Q9BY41 whole entry): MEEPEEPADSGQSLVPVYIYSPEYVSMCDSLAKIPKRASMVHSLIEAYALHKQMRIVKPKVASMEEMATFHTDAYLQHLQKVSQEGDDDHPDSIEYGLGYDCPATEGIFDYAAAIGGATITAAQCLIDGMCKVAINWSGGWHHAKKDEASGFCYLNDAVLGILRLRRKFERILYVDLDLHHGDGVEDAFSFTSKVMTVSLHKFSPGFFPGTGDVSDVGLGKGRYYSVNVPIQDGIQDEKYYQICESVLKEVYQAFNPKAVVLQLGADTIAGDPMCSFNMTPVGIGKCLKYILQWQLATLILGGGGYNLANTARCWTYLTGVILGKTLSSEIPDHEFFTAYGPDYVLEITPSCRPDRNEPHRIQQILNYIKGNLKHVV

HT-29 = assay: Growth inhibition of human HT-29 cells after 48 hrs by SRB assay; type: functional; conditions: HT-29, 48 h
[6] = biological target: T2, NAD-dependent protein deacetylase sirtuin-2 (Homo sapiens); assay: Inhibition of SIRT2 in human Hs683 cells assessed as increase of alpha-tubulin acetylation at 5 uM after 8 hrs by Western blotting method relative to control; type: cell-based
ACHN = assay: Growth inhibition of human ACHN cells after 48 hrs by SRB assay; type: functional
[7] = Selectivity index, ratio of IC50 for mouse astrocytes to IC50 for human T98G cells
PBMC = assay: Cytotoxicity against human PBMC assessed as decrease in cell viability at 1 to 100 uM after 24 to 48 hrs; type: cell-based
HOP-62 = assay: Growth inhibition of human HOP62 cells after 48 hrs by SRB assay; type: functional; conditions: HOP-62, 48 h
[8] = biological target: T1, NAD-dependent protein deacetylase sirtuin-1 (Homo sapiens); assay: Inhibition of SIRT1 in human U373 cells assessed as increase of histone H4 acetylation at 10 uM after 8 hrs by Western blotting method relative to control; type: cell-based
KB-HU = assay: Antiproliferative activity against human KB-HU cells overexpressing ribonucleotide reductase subunit 2 after 72 hrs by MTT assay; type: functional, cell-based; summary of the method: as §1
CAKI-1 = assay: Growth inhibition of human Caki1 cells after 48 hrs by SRB assay; type: functional; conditions: CAKI-1, 48 h
A2780cis = assay: Antiproliferative activity against human A2780cis cells after 72 hrs by MTT assay; type: functional, cell-based; summary of the method: as §1
OVCAR-5 = assay: Growth inhibition of human OVCAR5 cells after 48 hrs by SRB assay; type: functional; conditions: OVCAR-5, 48 h
MDA-MB-231 = assay: Growth inhibition of human MDA-MB-231 cells after 48 hrs by SRB assay; type: functional; conditions: MDA-MB-231, 48 h
EKVX = assay: Growth inhibition of human EKVX cells after 48 hrs by SRB assay; type: functional
[9] = biological target: T1, NAD-dependent protein deacetylase sirtuin-1 (Homo sapiens); assay: Inhibition of SIRT1 in human U373 cells assessed as increase of histone H4 acetylation at 2.5 uM after 8 hrs by Western blotting method relative to control; type: cell-based

CC(C)(C)OC(=O)Nc1ccc2c(c1)C(NC(=O)Nc1cccc(C#N)c1)CC(C)(C)O2 (centres undefined)
GI50 (NCI-H460): 3.02 µM | GI50 (MOLT-4): 2.09 µM | fold change (FC) [1]: 8.3 | Activity (Hs 683): Active | GI50 (NCI-H226): 2 µM | Activity (SW1573/2R160): Active | inhibition [2]: Active | fold change (FC) [3]: 0.9 | fold change (FC) [4]: 1.2 | inhibition [5]: inactive | GI50 (HT-29): 6.92 µM | fold change (FC) [6]: 1.5 | GI50 (ACHN): 3.8 µM | Ratio IC50 [7]: >10 | Activity (PBMC): Non-Toxic | GI50 (HOP-62): 5.01 µM | fold change (FC) [8]: 4.1 | Activity (KB-HU): Active | GI50 (CAKI-1): 2.45 µM | Activity (A2780cis): Active | GI50 (OVCAR-5): 33.9 µM | GI50 (MDA-MB-231): 4.27 µM | GI50 (EKVX): 0.562 µM | fold change (FC) [9]: 1
